Like-named read-outs stand apart in the source and are kept apart here.
Key:
MDR1-MDCKII cells [1] = assay: MDR1-MDCKII assay; conditions: 3 μM
T. brucei cells = assay: Protein synthesis inhibition assay; type: cell-based, Trypanosoma brucei; conditions: 4 h, concentrations 1 to 16 times the 48 hour EC50
Procedure, shortened: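 Mid-log bloodstream-form T. brucei (5×10^5 cells/well) in HMI-9 medium, given test compound in triplicate and preincubated 15 min, with a no-drug control on each plate. Cells cultured with 3H-histidine; filters counted by scintillation.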

[2] = system: CRL-8155 human lymphoblast cell line; assay: Mammalian cell growth inhibition assay; type: cell-based; conditions: CRL8155, 48 h, read-out: CRL-8155 IC50
[3] = target: T1, human mitochondrial MetRS (Homo sapiens, UniProt Q96GW9); assay: Human mitochondrial methionyl-tRNA synthetase aminoacylation assay; type: biochemical
T1 sequence (Q96GW9 30-593): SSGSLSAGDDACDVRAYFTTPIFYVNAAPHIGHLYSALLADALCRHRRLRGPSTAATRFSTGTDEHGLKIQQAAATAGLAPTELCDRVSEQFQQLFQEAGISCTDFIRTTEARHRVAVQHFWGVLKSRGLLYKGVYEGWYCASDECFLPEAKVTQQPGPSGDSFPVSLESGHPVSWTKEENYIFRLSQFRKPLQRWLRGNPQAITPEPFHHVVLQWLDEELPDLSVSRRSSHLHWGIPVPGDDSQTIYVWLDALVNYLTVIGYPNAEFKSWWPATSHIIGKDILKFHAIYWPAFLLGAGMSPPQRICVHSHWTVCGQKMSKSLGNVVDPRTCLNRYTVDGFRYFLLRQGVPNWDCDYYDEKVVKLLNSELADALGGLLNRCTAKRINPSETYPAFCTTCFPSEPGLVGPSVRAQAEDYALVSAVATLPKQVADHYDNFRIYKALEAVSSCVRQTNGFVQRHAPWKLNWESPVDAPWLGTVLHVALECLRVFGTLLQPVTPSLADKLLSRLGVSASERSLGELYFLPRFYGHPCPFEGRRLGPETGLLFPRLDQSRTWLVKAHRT
Procedure, shortened: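 Recombinant enzyme (20 nM) preincubated 15 min with 12 serial two-fold dilutions of test compound in 50 mM Tris-HCl pH 8.0, 2.5 mM MgCl2, 2.5 mM KCl, 0.2 mM spermine, 0.2 mg/mL BSA, 2.5 mM DTT, 1 U/mL pyrophosphatase. Started with 200 μg/mL E. coli tRNA, 2.5 mM ATP, 250 nM [3H]methionine; 120 min, 37°C. Filtered, TCA-washed, scintillation-counted in quadruplicate; IC50 by sigmoidal nonlinear regression.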

T. brucei rhodesiense = assay: Efficacy studies in mice; type: in vivo; conditions: 50 mg/kg oral every 12 h for 4 days
MDR1-MDCKII cells [4] = conditions: dog, MDCK-MDR1, 60 min, 3 μM

SMILES | IC50 [3] | Incorporation of 3H-amino acid into proteins (T. brucei cells) | IC50 [2] | further results
CC(C)CN(C[C@@H](O)[C@H](Cc1ccccc1)NC(=O)O[C@H]1CCOC1)S(=O)(=O)c1ccc(N)cc1 [Amprenavir] | – | – | – | AQ (typical control value) (MDR1-MDCKII cells [1]): > 0.5
Oc1cc(NCCCNCc2cc(Cl)cc(Cl)c2)nc2ccccc12 [Compound 1] | – | dose dependent decrease | – | –
O=C(NCCCNCc1cc(Cl)cc(Cl)c1)Nc1ccccc1 [Compound 2, 1-(3-(3,5-Dichlorobenzylamino)propyl)-3-phenylurea] | > 10 µM | – | 12 µM | Selectivity Index Human IC50 / T. brucei IC50 ([3]; human mitochondrial MetRS IC50 over T. brucei MetRS IC50): >175
COc1cc(Cl)cc(CNCCCNC(=O)Nc2ccccc2)c1 [Compound 4] | 8.35 µM | – | 20 µM | –
O=C(NCCCNCc1cc(Cl)cc(Cl)c1)Nc1ccsc1 [Compound 26, 1-[3-(3,5-Dichloro-benzylamino)-propyl]-3-thiophen-3-yl-urea] | 4.35 µM | dose dependent decrease | 12 µM | Extension of survival (T. brucei rhodesiense): 1 days; Toxicity in treated mice (T. brucei rhodesiense): No toxicity
NCCCC(N)(C(=O)O)C(F)F (stereo not shown) [DFMO, difluoromethylornithine] | – | did not result in a dose dependent decrease | – | –
CC(C)NCC(O)COc1cccc2ccccc12 (stereo not shown) [Propranolol] | – | – | – | AQ (typical control value) (MDR1-MDCKII cells [4]): < 0.5
C[C@@H]1C[C@@H]([C@H](O)CC2CC(=O)NC(=O)C2)C(=O)[C@@H](C)C1 [cycloheximide] | – | dose dependent decrease | – | –

Now from value to compound, other results behind:

IC50 [3] | SMILES | Incorporation of 3H-amino acid into proteins (T. brucei cells) | IC50 [2] | further results
3.72 µM | O=C(NCCCNCc1cc(Cl)cc(Cl)c1)Nc1ccccc1O [Compound 16] | – | > 20 µM | –
5.43 µM | O=C(NCCCNCc1cc(Cl)cc(Cl)c1)Nc1cccc(O)c1 [Compound 17] | – | 12 µM | –
4.25 µM | O=C(NCCCNCc1cc(Cl)cc(Cl)c1)Nc1cccc(F)c1 [Compound 18] | – | 43.2 µM | –
6.59 µM | COc1cc(Cl)cc(CNCCCNC(=O)Nc2ccsc2)c1 [Compound 27, 1-[3-(3-Chloro-5-methoxy-benzylamino)-propyl]-3-thiophen-3-yl-urea] | – | 22 µM | –
3.06 µM | O=C(NCCCNCc1cc(Cl)cc(Cl)c1)Nc1cccs1 [Compound 28] | – | 9.5 µM | –

From article PMC3480199 (Journal of medicinal chemistry, 2012)
